Screening data deposited in PubChem by several laboratories.
Arrestin-AP2 inh: human beta-arrestin and AP2 interaction inhibition; AID 504490; FITC-arrestin peptide / GST-AP2 beads, flow cytometry; AP2 beta2 appendage carries R879A mutation; inhibition, % at 10 µM; 340,000 compounds, 0.31% hits;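 active = inhibition above a set limit, near 3 SD of compounds lacking own fluorescence, cut at about 54% in these data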
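Material – AP2 appendage R879A on GSH beads · Buffer or medium – PBS with 0.05% Tween 20 and 0.1% BSA · Probe or stimulus – fluorescein-tagged arrestin peptide at 50 nM final · Incubation – compound with beads 12 min RT, then probe 1 h RT · Detection – high-throughput flow cytometry of beads, ex 488, em 535 nm · Evaluation – percent response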
Hep lipid drop: modulators of hepatic lipid droplet formation; AML12 mouse hepatocytes, oleate lipid droplets, BODIPY imaging; inhibition, % at 6.5 µM; 240,000 compounds, 0.4% hits; AID 1656;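 active = lipid droplet intensity inhibited by at least 50%, with more than 500 cells counted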
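Test system: AML12 hepatocytes (mouse); reagent: oleate loading, 100 µM; dosing: one dose, 6.5 µM compound; incubation: overnight exposure; signal: fluorescence imaging, 20x objective, two fields per well; read-out basis: % inhibition of corrected integrated BODIPY droplet signal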
PfM18AAP inh-1: blocks P. falciparum M18 aspartyl aminopeptidase; recombinant PfM18AAP, H-Glu-NHMec fluorogenic cleavage; inhibition, % at 7.35 µM; 290,000 compounds, 1.2% hits; AID 1822;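 active = inhibition above the campaign mean inhibition over all tested compounds plus 3 SD, cut at about 28% in these data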
HTR2A ag: mouse HTR2A agonism via beta-arrestin recruitment; activation, % at 7.6 µM; P35363; AID 624169; CHO-K1 mHTR2A beta-arrestin complementation, luminescence; percent of 30 µM serotonin response; 360,000 compounds, 0.66% hits;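 active = activation above a run cutoff, the mean activation of all tested compounds plus 3 SD, cut at about 14% in these data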
CendR NRP1 mod: alters CendR peptide binding to human NRP-1. AID 602438. inhibition, % at 25 µM. FAM-RPARPAR peptide binding to NRP-1, fluorescence polarization. 360,000 compounds, 0.85% hits;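 active = inhibition or corrected inhibition above about 18%, plus a signal ratio from 0.5 to 1.5, limit read from the data, passing the limit was not always enough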
HGIII-sPLA2 inh: Blocks human group III sPLA2 activity. QFRET BODIPY PC-A2 liposome hydrolysis, fluorescence. inhibition, % at 12.2 µM. 370,000 compounds, 0.56% hits;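 active = inhibition above mean plus 3 SD of compounds lying within the high and low control bounds, cut at about 19% in these data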
PfM18AAP inh-2: PfM18AAP inhibition, confirmation. shares compounds with PfM18AAP inh-1. recombinant PfM18AAP, H-Glu-NHMec fluorogenic cleavage. inhibition, % at 7.35 µM. 2,400 compounds, 28% hits. AID 2170;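 active = mean inhibition over replicate wells above the hit cutoff set for the earlier primary screen, cut at about 29% in these data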
CTSL1 confirm: Cathepsin L (human) inhibition, confirmation; shares compounds with PfM18AAP inh-1; purified cathepsin L1, Z-Leu-Arg-MCA fluorescence; inhibition, % at 5.96 µM; 2,400 tested, under 10 active; AID 2178;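 active = average inhibition across replicates above the hit cutoff set in the earlier primary screen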
Arr AP2 CP1: human beta-arrestin and AP2 interaction inhibition, cherry pick | shares compounds with Arrestin-AP2 inh | GST-AP2 beads, FITC arrestin peptide binding, flow cytometry; GST-fused beta2-adaptin appendage, R879A mutant | inhibition, % at 10 µM | 1,300 compounds, 2% hits | AID 504908;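 active = inhibition above a set limit, roughly 3 SD of non-fluorescent compound noise, cut at about 38% in these data; inactive = inhibition at or below that limit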;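 also: loss of bead fluorescence from 50 nM FITC arrestin peptide bound to appendage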
Target sequence (P63010 whole entry, looked up, the tested form may be a part, one chain of several): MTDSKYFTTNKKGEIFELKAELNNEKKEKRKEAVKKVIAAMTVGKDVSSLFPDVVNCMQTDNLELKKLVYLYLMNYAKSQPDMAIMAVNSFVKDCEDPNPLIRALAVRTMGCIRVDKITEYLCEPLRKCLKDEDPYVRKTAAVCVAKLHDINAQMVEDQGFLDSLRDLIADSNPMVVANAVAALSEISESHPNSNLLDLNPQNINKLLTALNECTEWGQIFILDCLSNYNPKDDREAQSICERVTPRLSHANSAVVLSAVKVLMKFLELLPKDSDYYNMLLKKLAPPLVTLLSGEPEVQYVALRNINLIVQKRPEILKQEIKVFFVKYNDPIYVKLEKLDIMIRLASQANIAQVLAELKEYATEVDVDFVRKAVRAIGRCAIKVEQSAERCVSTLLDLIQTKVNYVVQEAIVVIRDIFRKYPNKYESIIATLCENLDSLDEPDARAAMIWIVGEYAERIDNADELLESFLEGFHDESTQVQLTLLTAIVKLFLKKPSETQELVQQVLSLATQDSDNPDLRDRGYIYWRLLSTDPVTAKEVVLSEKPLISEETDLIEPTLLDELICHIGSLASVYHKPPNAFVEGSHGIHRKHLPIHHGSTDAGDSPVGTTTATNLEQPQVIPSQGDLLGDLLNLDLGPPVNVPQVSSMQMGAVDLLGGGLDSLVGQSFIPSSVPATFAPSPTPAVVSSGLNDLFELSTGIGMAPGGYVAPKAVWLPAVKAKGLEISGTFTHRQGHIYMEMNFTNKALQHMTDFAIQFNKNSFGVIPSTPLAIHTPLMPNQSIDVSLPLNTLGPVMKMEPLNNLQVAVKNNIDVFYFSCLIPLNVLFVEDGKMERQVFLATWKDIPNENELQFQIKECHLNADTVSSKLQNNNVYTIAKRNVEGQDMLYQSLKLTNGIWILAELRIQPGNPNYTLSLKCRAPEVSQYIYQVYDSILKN
GST GSH counter: GST-GSH bead binding interference, counter-screen. shares compounds with Arrestin-AP2 inh. 1,300 compounds, 2% hits. inhibition, % at 10 µM. GST-fluorescein binding to GSH beads, fluorescence. AID 588338;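 active = inhibition above 50%, about 3 SD of the inhibition seen with non-fluorescent compounds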;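 also: fluorescein maleimide labelled GST captured on 4 micron glutathione beads; higher means more loss of bead fluorescence from quenching or blocked binding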
OPRM1 ag: OPRM1 agonism in mouse HTR2A counterscreen | shares compounds with HTR2A ag | U2OS OPRM1 beta-arrestin PathHunter, luminescence; DMSO 0%, DAMGO 9.3 µM 100% | activation, % at 9.3 µM | 2,300 compounds, 5.3% hits | AID 624380;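 active = mean activation above the mean of DMSO-only wells plus 3 SD, cut at about 0.5% in these data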
HTR2A ag conf: mouse HTR2A agonism confirmed; shares compounds with HTR2A ag; CHO-K1 PathHunter beta-arrestin recruitment, luminescence; DMSO 0%, 30 µM serotonin 100%; activation, % at 7.6 µM; 2,300 compounds, 19% hits; AID 624381;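 active = mean activation across triplicates above the hit threshold derived in the original primary screen, cut at about 15% in these data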
Large screens that a line does not name were inactive (follow-up assays come after a bar, where shown); ! = not confirmed by another sample. Compounds with a hit are over-represented: about 3.3% of the library has one in this group of screens.

CC(C)(O)/C=C/C(=O)C(C)(O)C1C(O)CC2(C)C3CC=C4C(C=C(O)C(=O)C4(C)C)C3(C)C(=O)CC12C (stereo unspecified)	HTR2A ag 30 (no result: Hep lipid drop, PfM18AAP inh-1) | OPRM1 ag inactive | HTR2A ag conf inactive
COCCn1c(O)c(/C=N/NC(=O)CSC(=S)N2CCCC2)c(=O)[nH]c1=S	none (no result: Hep lipid drop, PfM18AAP inh-1)
O=C(c1cccc([N+](=O)[O-])c1)C12CN3CN(CN(C3)C1)C2	none
O=S(=O)(c1cc(Cl)cc(Cl)c1)N1Cc2cc(-c3cccc(F)c3)ccc2-n2nncc2C1	HTR2A ag 14 (no result: Arrestin-AP2 inh, Hep lipid drop, PfM18AAP inh-1) | OPRM1 ag inactive | HTR2A ag conf inactive
CN1CCN(c2ccc(N)cc2Cl)CC1	Arrestin-AP2 inh 59 | Arr AP2 CP1 inactive | GST GSH counter 52
O=C(NCCO)c1nsnc1NCCCl	Arrestin-AP2 inh 58 | Arr AP2 CP1 inactive | GST GSH counter inactive
CC1=CC2OC3CC4OC(=O)C=CC=CC(C(C)O)OCC(O)C5(C)OC5C(=O)OCC2(CC1O)C4(C)C31CO1 (stereo unspecified)	none (no result: Hep lipid drop, PfM18AAP inh-1)
O=C1NCCCCC1(Cl)Cl	HTR2A ag 17 (no result: Hep lipid drop, PfM18AAP inh-1) | OPRM1 ag inactive | HTR2A ag conf inactive
CC(C)n1cc(C(=O)N(CC(=O)NC(C)(C)C)Cc2ccccc2)cn1	none
CCOC(=O)C(O)(c1ccc(NC(=O)NC2CCCCC2)cc1)C(F)(F)F (stereo unspecified)	none
COCCNC(=O)N1[C@H]2CC[C@@H]1C(C(=O)OC)=C(c1ccc(OC)c(OC)c1)C2	none (no result: Hep lipid drop, PfM18AAP inh-1)
O=c1cccc2n1CC1CC2CN(C(c2cccc(F)c2)c2sc3ncnn3c2O)C1 (stereo unspecified)	HTR2A ag 16 | OPRM1 ag inactive | HTR2A ag conf inactive
CC(C)CN(CC(C)C)C(=O)C1C2c3ccccc3C(c3ccccc32)C1C(=O)O (stereo unspecified)	none
CCCN1CCO[C@@H]2c3cc(O)ccc3OC[C@H]21	HTR2A ag 58 (no result: Hep lipid drop, PfM18AAP inh-1) | OPRM1 ag inactive | HTR2A ag conf 161
CCOC(=O)c1c(/N=C/c2c(O)n(-c3ccc(F)cc3)c(=S)[nH]c2=O)sc2c1CCCC2	none
O=C(COc1ccc(Br)cc1)N1CCN(Cc2c[nH]c3ccccc23)CC1	HTR2A ag 56 | OPRM1 ag inactive | HTR2A ag conf 28
O=C(c1ccc(Cl)cc1)C12CN3CN(CN(C3)C1)C2	Arrestin-AP2 inh 105 (no result: Hep lipid drop) | Arr AP2 CP1 inactive | GST GSH counter inactive
CCn1c(O)c(C=NCc2cccs2)c(=O)[nH]c1=O	none
COc1ccc(-n2c(O)c(C(C)=NCCN3CCNCC3)c(=O)[nH]c2=O)cc1	none (no result: Hep lipid drop)
O=C(COc1ccc2ccccc2c1)N1CCN(Cc2c[nH]c3ccccc23)CC1	HTR2A ag 34 | OPRM1 ag inactive | HTR2A ag conf 19
C[C@]12CC[C@H](O)C[C@@H]1CC[C@@H]1[C@@H]2CC[C@]2(C)C(=O)CC[C@@H]12	HTR2A ag 22 | OPRM1 ag inactive | HTR2A ag conf inactive
CN1C(=O)N(C)C(=O)C2(Cc3cc(NC(=O)c4ccccc4Cl)ccc3N3CCCC32)C1=O (stereo unspecified)	Arrestin-AP2 inh 56 | Arr AP2 CP1 inactive | GST GSH counter inactive
O=c1c2ccccc2[se]n1-c1ccccc1	Arrestin-AP2 inh 92, PfM18AAP inh-1 94 | PfM18AAP inh-2 96 | CTSL1 confirm inactive | Arr AP2 CP1 125! | GST GSH counter inactive
CCCCCCCSc1cc(OC)c(CCN(C)C)cc1OC	HTR2A ag 34 (no result: Hep lipid drop) | OPRM1 ag inactive | HTR2A ag conf 17
CCn1c(O)c(C(c2ccccn2)c2c(O)n(CC)c(=S)[nH]c2=O)c(=O)[nH]c1=S	none (no result: Hep lipid drop)
CC(C)(C)c1cc(OC(=O)Cc2ccccc2)ccc1O	HTR2A ag 15 | OPRM1 ag inactive | HTR2A ag conf inactive
COC1CC=C2CCN3CCC4=C(CC(=O)OC4)C23C1 (stereo unspecified)	none (no result: Arrestin-AP2 inh, Hep lipid drop, PfM18AAP inh-1, HTR2A ag, CendR NRP1 mod)
Cc1ccc(S(=O)(=O)N2Cc3cc(-c4cccc(F)c4)ccc3-n3nncc3C2)cc1	none (no result: Arrestin-AP2 inh, Hep lipid drop, PfM18AAP inh-1)
COc1ccccc1Cn1c(SCC#N)nc2cc(C(=O)N3CCC4(CC3)OCCO4)ccc2c1=O	none
COc1ccc(NC(=O)c2cn(CCC#N)nc2-c2ccc(OC)c(OC)c2)cc1	none
CCOC(=O)c1c(/N=C/c2c(O)n(-c3ccccc3F)c(=S)[nH]c2=O)sc2c1CCCC2	Arrestin-AP2 inh 84 | Arr AP2 CP1 inactive | GST GSH counter inactive
C=CCN1CC[C@]23c4c5ccc(O)c4OC2C(O)C=CC3[C@H]1C5 (stereo partly specified)	none (no result: Hep lipid drop, PfM18AAP inh-1)
C[C@H](N)CN1CCc2ccc(Br)cc21	HTR2A ag 49 (no result: Hep lipid drop, PfM18AAP inh-1) | OPRM1 ag inactive | HTR2A ag conf 36
CN1OCC2Cn3c(nc4ccccc43)C21 (stereo unspecified)	none (no result: Hep lipid drop, PfM18AAP inh-1)
CN1CCN(c2ccc(Cl)cc2N)CC1	none
CC(C)c1cccc(C(C)C)c1OCCn1ccnc1	none
O=C1C=CC(=O)C=C1	HTR2A ag 35 (no result: Hep lipid drop, PfM18AAP inh-1) | OPRM1 ag 0.9 | HTR2A ag conf inactive
COc1ccc(C2=CC(c3ccc4c(c3)OCO4)c3c(c4ccccc4oc3=O)O2)cc1OC (stereo unspecified)	none (no result: Hep lipid drop, PfM18AAP inh-1)
CCCCCSc1cc(OC)c(CCN)cc1OC	HTR2A ag 30 (no result: Hep lipid drop) | OPRM1 ag inactive | HTR2A ag conf inactive
C[N+]12CCC(CC1)C(=C(c1ccccc1)c1ccccc1)C2	Arrestin-AP2 inh 66 | Arr AP2 CP1 inactive | GST GSH counter inactive
C[C@]12CCC3[C@@H](CC[C@@H]4C[C@H](O)CC[C@]34C)[C@@H]1CCC2=O (stereo partly specified)	none (no result: Hep lipid drop, PfM18AAP inh-1)
COc1cc(CCN)ccc1O	none (no result: Hep lipid drop, PfM18AAP inh-1)
